This is an account of results in article PMC3880631 (Journal of medicinal chemistry, 2013).

In data set [1] the test system is selectively-mutated p51 thumb α-helix I variants (Lys275 – Arg286) of HIV-1 RT. It counts as biochemical. Conditions: Supplementary Table S1. The essentials:
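Reconstituted p66/p51 RT with p51 thumb mutations (150 - 800 ng), pre-mixed with test compound in DMSO; 18-nt 3′-fluorescein RNA/5′-dabsyl DNA hybrid (250 nM final) added to start. […] Triplicates.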

A further data set concerns HIV-1RF isolate. In words: in vitro. The format is cell-based.
Data set [2] deals with HIV-1 RT DNA-dependent DNA polymerase activity (Human immunodeficiency virus type 1 group M subtype B, UniProt P03366). The data set is described as follows: DNA-dependent DNA polymerase assay. It counts as biochemical. Conditions: read-out: inhibition of DNA-dependent DNA polymerase activity.

With `Cc1sc2nc(-c3ccc(O)c(O)c3)[nH]c(=O)c2c1C` [Compound 9], the “sensitivity of the entire panel of p51 thumb α-helix I variants” value in data set [1] is recorded as “uniformly sensitive”.

For the compound `CCCc1c(C)sc2nc(-c3ccc(O)c(O)c3)[nH]c(=O)c12` [Compound 24], in the data set on HIV-1RF isolate (human, sr, selectivity ratio, i.e., CC50/EC50, CC50/EC50), the selectivity ratio is ~6.

A word on the inhibition: it is the percentage by which the read-out fell short of the control. In the case of `CCCCc1c(C)sc2nc(-c3ccc(O)c(O)c3)[nH]c(=O)c12` [Compound 25], in data set [2], the inhibition at 50 µM is > 60%.

In the case of `O=c1[nH]c(-c2ccc(O)c(O)c2)nc2sc3c(c12)CCCC3` [Compound 28], in data set [2], the inhibition at 50 µM was > 60%. The “protection from HIV infection” value in the data set with HIV-1RF isolate (HIV-1RF in CEM-SS cells) is on record as “failed to elicit protection from HIV infection”.

Take `O=c1[nH]c(-c2ccc(O)c(O)c2)nc2sc3c(c12)CCCCCC3` [Compound 30]: the inhibition at 50 µM in data set [2] was > 60%.
